Several values for one entry are separate records, joined by “and”; a condition that tells them apart may be missing. Equal values may be shown once.
Tests used:
Format in all cases: toxicity, cell-based
[1] = tested on: U2OS; test: Multiplex assay against U2OS; conditions: human
Outline: (§1)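 Values for tubulin, mitochondrial-mass and membrane-permeability phenotypes are per cents of cells with healthy nuclei. These cells were identified by CellPathfinder machine-learning gating of live cells that had been stained at seeding with Hoechst33342, BioTracker Green Microtubule Cytoskeleton Dye, MitoTracker Red and Annexin V Alexa Fluor 680 and imaged on a CQ1 microscope at 37°C and 5% CO2 after compound addition. The gating first set Hoechst high-intensity objects apart from normal cells, then split normal cells into healthy, pyknosed or fragmented nuclei, and pyknosed cells into mitotic or apoptotic.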

[2] = tested on: HEK-293T; test: Multiplex assay against HEK293T; conditions: human; outline: as §1
[3] = tested on: Fibroblast; test: Multiplex assay against human fibroblast; outline: as §1
[4] = 12 h, 1 µM, compound concentration 1 uM
[5] = 12 h, 10 µM, compound concentration 10 uM
[6] = 24 h, 1 µM, compound concentration 1 uM
[7] = 24 h, 10 µM, compound concentration 10 uM
[8] = 48 h, 1 µM, compound concentration 1 uM
[9] = 48 h, 10 µM, compound concentration 10 uM

Cc1ccc(-c2ccc(F)cc2COc2ccc(CCC(=O)O)cc2)cc1
Population Apoptotic (%) [1, 4]: 75% and 100%
Population Fragmented Nuclei (%) [1, 4]: 22% and 17%
Population Healthy Nuclei (%) [1, 4]: 71% and 74%
Population Hoechst High Intensity Objects (%) [1, 4]: 2%
Population Mitochondria Different-Phenotype (%) [1, 4]: 3% and 0%
Population Mitotic Cells (%) [1, 4]: 25% and 0%
Population Normal (%) [1, 4]: 97%
Total Cell Count [1, 4]: 277 and 135
Population Apoptotic (%) [1, 5]: 75% and 83%
Population Fragmented Nuclei (%) [1, 5]: 31% and 14%
Population Healthy Nuclei (%) [1, 5]: 61% and 75%
Population Hoechst High Intensity Objects (%) [1, 5]: 1% and 2%
Population Mitochondria Different-Phenotype (%) [1, 5]: 2%
Population Mitotic Cells (%) [1, 5]: 25% and 16%
Population Normal (%) [1, 5]: 98% and 97%
Total Cell Count [1, 5]: 238 and 123
Population Apoptotic (%) [1, 6]: 90% and 100%
Population Fragmented Nuclei (%) [1, 6]: 21% and 20%
Population Healthy Nuclei (%) [1, 6]: 69% and 70%
Population Hoechst High Intensity Objects (%) [1, 6]: 2% and 1%
Population Mitochondria Different-Phenotype (%) [1, 6]: 2% and 0%
Population Mitotic Cells (%) [1, 6]: 10% and 0%
Population Normal (%) [1, 6]: 97% and 98%
Total Cell Count [1, 6]: 340 and 175
Population Apoptotic (%) [1, 7]: 94% and 93%
Population Fragmented Nuclei (%) [1, 7]: 26% and 22%
Population Healthy Nuclei (%) [1, 7]: 67%
Population Hoechst High Intensity Objects (%) [1, 7]: 1% and 2%
Population Mitochondria Different-Phenotype (%) [1, 7]: 3% and 4%
Population Mitotic Cells (%) [1, 7]: 5% and 6%
Population Normal (%) [1, 7]: 98% and 97%
Total Cell Count [1, 7]: 295 and 160
Population Apoptotic (%) [1, 8]: 89% and 95%
Population Fragmented Nuclei (%) [1, 8]: 17% and 15%
Population Healthy Nuclei (%) [1, 8]: 74% and 75%
Population Hoechst High Intensity Objects (%) [1, 8]: 2%
Population Mitochondria Different-Phenotype (%) [1, 8]: 2%
Population Mitotic Cells (%) [1, 8]: 10% and 5%
Population Normal (%) [1, 8]: 97%
Total Cell Count [1, 8]: 487 and 242
Population Apoptotic (%) [1, 9]: 87% and 88%
Population Fragmented Nuclei (%) [1, 9]: 21% and 16%
Population Healthy Nuclei (%) [1, 9]: 70% and 72%
Population Hoechst High Intensity Objects (%) [1, 9]: 2% and 1%
Population Mitochondria Different-Phenotype (%) [1, 9]: 3%
Population Mitotic Cells (%) [1, 9]: 12% and 11%
Population Normal (%) [1, 9]: 97% and 98%
Total Cell Count [1, 9]: 421 and 236
Population Apoptotic (%) [2, 4]: 42% and 33%
Population Fragmented Nuclei (%) [2, 4]: 6%
Population Healthy Nuclei (%) [2, 4]: 82% and 77%
Population Hoechst High Intensity Objects (%) [2, 4]: 9%
Population Mitochondria Different-Phenotype (%) [2, 4]: 36% and 50%
Population Mitotic Cells (%) [2, 4]: 57% and 66%
Population Normal (%) [2, 4]: 90%
Population Pyknosed Nuclei (%) [2, 4]: 15%
Population Tubulin-Different-Phenotype (%) [2, 4]: 18%
Total Cell Count [2, 4]: 465 and 324
Population Apoptotic (%) [2, 5]: 32% and 42%
Population Fragmented Nuclei (%) [2, 5]: 10% and 7%
Population Healthy Nuclei (%) [2, 5]: 79% and 83%
Population Hoechst High Intensity Objects (%) [2, 5]: 7% and 6%
Population Mitochondria Different-Phenotype (%) [2, 5]: 46% and 58%
Population Mitotic Cells (%) [2, 5]: 67% and 57%
Population Normal (%) [2, 5]: 92% and 93%
Population Pyknosed Nuclei (%) [2, 5]: 10% and 9%
Population Tubulin-Different-Phenotype (%) [2, 5]: 33% and 15%
Total Cell Count [2, 5]: 329 and 396
Population Fragmented Nuclei (%) [2, 6]: 10% and 9%
Population Healthy Nuclei (%) [2, 6]: 82% and 80%
Population Hoechst High Intensity Objects (%) [2, 6]: 3% and 7%
Population Mitochondria Different-Phenotype (%) [2, 6]: 16% and 33%
Population Mitotic Cells (%) [2, 6]: 84% and 47%
Population Normal (%) [2, 6]: 96% and 92%
Population Pyknosed Nuclei (%) [2, 6]: 7% and 9%
Population Tubulin-Different-Phenotype (%) [2, 6]: 10% and 13%
Total Cell Count [2, 6]: 688 and 445
Population Apoptotic (%) [2, 7]: 36% and 51%
Population Fragmented Nuclei (%) [2, 7]: 11% and 6%
Population Healthy Nuclei (%) [2, 7]: 76% and 87%
Population Hoechst High Intensity Objects (%) [2, 7]: 3%
Population Mitochondria Different-Phenotype (%) [2, 7]: 30% and 37%
Population Mitotic Cells (%) [2, 7]: 63% and 48%
Population Normal (%) [2, 7]: 94% and 96%
Population Pyknosed Nuclei (%) [2, 7]: 6%
Population Tubulin-Different-Phenotype (%) [2, 7]: 18% and 13%
Total Cell Count [2, 7]: 397 and 461
Population Apoptotic (%) [2, 8]: 17% and 36%
Population Fragmented Nuclei (%) [2, 8]: 15% and 14%
Population Healthy Nuclei (%) [2, 8]: 79% and 77%
Population Hoechst High Intensity Objects (%) [2, 8]: 1% and 2%
Population Mitochondria Different-Phenotype (%) [2, 8]: 7% and 18%
Population Mitotic Cells (%) [2, 8]: 82% and 63%
Population Normal (%) [2, 8]: 98% and 97%
Population Pyknosed Nuclei (%) [2, 8]: 5%
Population Tubulin-Different-Phenotype (%) [2, 8]: 8% and 9%
Total Cell Count [2, 8]: 1149 and 631
Population Apoptotic (%) [2, 9]: 24% and 31%
Population Fragmented Nuclei (%) [2, 9]: 12% and 15%
Population Healthy Nuclei (%) [2, 9]: 78% and 79%
Population Hoechst High Intensity Objects (%) [2, 9]: 2% and 4%
Population Mitochondria Different-Phenotype (%) [2, 9]: 17% and 16%
Population Mitotic Cells (%) [2, 9]: 75% and 68%
Population Normal (%) [2, 9]: 97% and 95%
Population Pyknosed Nuclei (%) [2, 9]: 5%
Population Tubulin-Different-Phenotype (%) [2, 9]: 9% and 8%
Total Cell Count [2, 9]: 713 and 702
Population Apoptotic (%) [3, 4]: 42% and 37%
Population Fragmented Nuclei (%) [3, 4]: 13% and 23%
Population Healthy Nuclei (%) [3, 4]: 64% and 45%
Population Mitotic Cells (%) [3, 4]: 57% and 62%
Population Normal (%) [3, 4]: 99% and 93%
Population Pyknosed Nuclei (%) [3, 4]: 21% and 30%
Population Tubulin-Different-Phenotype (%) [3, 4]: 26%
Total Cell Count [3, 4]: 131 and 148
Population Apoptotic (%) [3, 5]: 19% and 31%
Population Fragmented Nuclei (%) [3, 5]: 15% and 23%
Population Healthy Nuclei (%) [3, 5]: 67% and 51%
Population Mitotic Cells (%) [3, 5]: 80% and 68%
Population Normal (%) [3, 5]: 99% and 93%
Population Pyknosed Nuclei (%) [3, 5]: 16% and 25%
Population Tubulin-Different-Phenotype (%) [3, 5]: 23% and 38%
Total Cell Count [3, 5]: 125 and 136
Population Apoptotic (%) [3, 6]: 38% and 62%
Population Fragmented Nuclei (%) [3, 6]: 16% and 25%
Population Healthy Nuclei (%) [3, 6]: 67% and 46%
Population Mitotic Cells (%) [3, 6]: 61% and 37%
Population Normal (%) [3, 6]: 97% and 95%
Population Pyknosed Nuclei (%) [3, 6]: 15% and 27%
Population Tubulin-Different-Phenotype (%) [3, 6]: 23% and 33%
Total Cell Count [3, 6]: 136 and 139
Population Apoptotic (%) [3, 7]: 47% and 46%
Population Fragmented Nuclei (%) [3, 7]: 9% and 26%
Population Healthy Nuclei (%) [3, 7]: 75% and 53%
Population Mitotic Cells (%) [3, 7]: 52% and 53%
Population Normal (%) [3, 7]: 98% and 92%
Population Pyknosed Nuclei (%) [3, 7]: 15% and 20%
Population Tubulin-Different-Phenotype (%) [3, 7]: 20% and 55%
Total Cell Count [3, 7]: 127 and 136
Population Apoptotic (%) [3, 8]: 56% and 69%
Population Fragmented Nuclei (%) [3, 8]: 21% and 29%
Population Healthy Nuclei (%) [3, 8]: 62% and 55%
Population Mitotic Cells (%) [3, 8]: 43% and 30%
Population Normal (%) [3, 8]: 96%
Population Pyknosed Nuclei (%) [3, 8]: 15%
Population Tubulin-Different-Phenotype (%) [3, 8]: 24% and 46%
Total Cell Count [3, 8]: 150 and 155
Population Apoptotic (%) [3, 9]: 72% and 48%
Population Fragmented Nuclei (%) [3, 9]: 11% and 30%
Population Healthy Nuclei (%) [3, 9]: 78% and 45%
Population Mitotic Cells (%) [3, 9]: 27% and 51%
Population Normal (%) [3, 9]: 96% and 92%
Population Pyknosed Nuclei (%) [3, 9]: 9% and 23%
Total Cell Count [3, 9]: 121 and 140
